Measured values from ChEMBL document CHEMBL1142132, “Sublethal concentrations of the aminoglycoside amikacin interfere with cell division without affecting chromosome dynamics” (2007).
Activity calls are given as the source filed them. The rule behind the calls is not given here.

How the values were obtained:
[1] = test system: Escherichia coli; experiment: Distribution of Escherichia coli AB1157 IL05 new born cells containing one ori and one ter foci at 4 ug/ml after 14 hrs incubation; type: functional
Outline: (§1)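 IL05(pWX6) (LacI-CFP/TetR-YFP marking ori and ter arrays) grown at 37°C in M9-sodium acetate with required amino acids, 100 μg/ml ampicillin, 0.5 mM IPTG, 40 ng/ml anhydrotetracycline. AMK added at OD600 0.05. After 14 h, cells placed on 1% agarose-PBS pads, imaged (×100, phase plus fluorescence). 200 cells per culture classified by ori/ter foci number; three independent experiments.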

[2] = test system: Escherichia coli; experiment: Loss of cell viability in Escherichia coli AB1157 IL05 above 16 ug/ml after 8 hrs incubation; type: functional, organism-based
[3] = test system: Escherichia coli; experiment: Distribution of Escherichia coli AB1157 IL05 new born cells containing one ori and one ter foci at 16 ug/ml after 14 hrs incubation; type: functional; outline: as §1
[4] = test system: Escherichia coli; experiment: Distribution of Escherichia coli AB1157 IL05 new born cells containing one ori and one ter foci at 8 ug/ml after 14 hrs incubation; type: functional; outline: as §1
[5] = test system: Escherichia coli; experiment: Distribution of Escherichia coli AB1157 IL05 new born cells containing one ori and one ter foci at 32 ug/ml after 14 hrs incubation; type: functional; outline: as §1
[6] = test system: Escherichia coli; experiment: Distribution of Escherichia coli AB1157 IL05 new born cells containing duplicated sister ori foci at 4 ug/ml after 14 hrs incubation; type: functional; outline: as §1
[7] = test system: Escherichia coli; experiment: Distribution of Escherichia coli AB1157 IL05 new born cells containing duplicated sister ori foci at 8 ug/ml after 14 hrs incubation; type: functional; outline: as §1
[8] = test system: Escherichia coli; experiment: Distribution of Escherichia coli AB1157 IL05 new born cells containing duplicated sister ori foci at 16 ug/ml after 14 hrs incubation; type: functional; outline: as §1
[9] = test system: Escherichia coli; experiment: Distribution of Escherichia coli AB1157 IL05 new born cells containing duplicated sister ori foci at 32 ug/ml after 14 hrs incubation; type: functional; outline: as §1
[10] = test system: Escherichia coli; experiment: Distribution of Escherichia coli AB1157 IL05 new born cells containing duplicated ori and ter foci at 4 ug/ml after 14 hrs incubation; type: functional; outline: as §1
[11] = test system: Escherichia coli; experiment: Distribution of Escherichia coli AB1157 IL05 new born cells containing duplicated ori and ter foci at 8 ug/ml after 14 hrs incubation; type: functional; outline: as §1
[12] = test system: Escherichia coli; experiment: Distribution of Escherichia coli AB1157 IL05 new born cells containing duplicated ori and ter foci at 16 ug/ml after 14 hrs incubation; type: functional; outline: as §1
[13] = test system: Escherichia coli; experiment: Distribution of Escherichia coli AB1157 IL05 new born cells containing duplicated ori and ter foci at 32 ug/ml after 14 hrs incubation; type: functional; outline: as §1
[14] = test system: Escherichia coli; experiment: Distribution of Escherichia coli AB1157 IL05 new born cells containing four ori foci at 4 ug/ml after 14 hrs incubation; type: functional; outline: as §1
[15] = test system: Escherichia coli; experiment: Distribution of Escherichia coli AB1157 IL05 new born cells containing four ori foci at 8 ug/ml after 14 hrs incubation; type: functional; outline: as §1
[16] = test system: Escherichia coli; experiment: Distribution of Escherichia coli AB1157 IL05 new born cells containing four ori foci at 16 ug/ml after 14 hrs incubation; type: functional; outline: as §1
[17] = test system: Escherichia coli; experiment: Distribution of Escherichia coli AB1157 IL05 new born cells containing four ori foci at 32 ug/ml after 14 hrs incubation; type: functional; outline: as §1
[18] = test system: Escherichia coli; experiment: Distribution of Escherichia coli AB1157 IL05 new born cells containing eight ori foci at 4 ug/ml after 14 hrs incubation; type: functional; outline: as §1
[19] = test system: Escherichia coli; experiment: Distribution of Escherichia coli AB1157 IL05 new born cells containing eight ori foci at 8 ug/ml after 14 hrs incubation; type: functional; outline: as §1
[20] = test system: Escherichia coli; experiment: Distribution of Escherichia coli AB1157 IL05 new born cells containing eight ori foci at 16 ug/ml after 14 hrs incubation; type: functional; outline: as §1
[21] = test system: Escherichia coli; experiment: Distribution of Escherichia coli AB1157 IL05 new born cells containing eight ori foci at 32 ug/ml after 14 hrs incubation; type: functional; outline: as §1
[22] = test system: Escherichia coli; experiment: Sublethal concentration measured by presence of granular bodies in Escherichia coli AB1157 IL05 cells at 4 ug/ml after 14 hrs incubation; type: functional, organism-based
Outline: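 IL05(pWX6) grown 14 h at 37°C in acetate minimal medium with AMK added at OD600 0.05. Cells then examined by phase-contrast microscopy in 27% gelatin-containing minimal medium, scoring polar granular bodies and nucleoids.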

[23] = test system: Escherichia coli; experiment: Assembly of Z-ring in Escherichia coli AB1157 IL06(pCP12) cells at 4 ug/ml

NCC[C@H](O)C(=O)N[C@@H]1C[C@H](N)[C@@H](O[C@H]2O[C@H](CN)[C@@H](O)[C@H](O)[C@H]2O)[C@H](O)[C@H]1O[C@H]1O[C@H](CO)[C@@H](O)[C@H](N)[C@H]1O [AMIKACIN]
Activity [1]: 0%
Activity [2]: inactive
Activity [3]: 6%
Activity [4]: 0%
Activity [5]: 32%
Activity [6]: 0%
Activity [7]: 0%
Activity [8]: 3%
Activity [9]: 37%
Activity [10]: 48%
Activity [11]: 36%
Activity [12]: 34%
Activity [13]: 31%
Activity [14]: 44%
Activity [15]: 69%
Activity [16]: 46%
Activity [17]: 0%
Activity [18]: 8%
Activity [19]: 5%
Activity [20]: 11%
Activity [21]: 0%
Activity [22]: Active
Activity [23]: 35%
